This is an account of results in article PMC7468319 (Acta Pharmacologica Sinica, 2019).

The structures appear in SMILES notation.

Experiment [1] has as its system BTK. In words: Western blot, phosphorylation of BTK at Tyr223 in TMD8 cells. The format is cell-based, human. The conditions noted are these: Tyr223, 4 h.
In experiment [2] the target is BTK (Homo sapiens, UniProt Q06187). The format is biochemical.
Experiment [3] concerns PARP and caspase 3. The experiment can be described thus: Western blot of cleaved PARP and cleaved caspase 3. The format is cell-based, human. The conditions noted are these: TMD8, Western blot. (In general: Immunoblotting shows a protein as a band on a membrane.)
In experiment [4] the target is T1, EGFR (Homo sapiens, UniProt P00533). The experiment can be described thus: Kinase selectivity ELISA at 1000 nM, EGFR. Type of experiment: biochemical. An outline of the steps:
(§1)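 ELISA-based kinase activity assay using commercially sourced recombinant kinases, with absorbance read at 490 nm. Each test compound was profiled at 1000 nM against a panel of 35 kinases, and percent inhibition was determined for each kinase.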
Background: An ELISA detects its analyte on a solid surface through an enzyme-linked reagent.

Experiment [5] deals with T2, ITK (Homo sapiens, UniProt Q08881).
T2 sequence (Q08881 1-620): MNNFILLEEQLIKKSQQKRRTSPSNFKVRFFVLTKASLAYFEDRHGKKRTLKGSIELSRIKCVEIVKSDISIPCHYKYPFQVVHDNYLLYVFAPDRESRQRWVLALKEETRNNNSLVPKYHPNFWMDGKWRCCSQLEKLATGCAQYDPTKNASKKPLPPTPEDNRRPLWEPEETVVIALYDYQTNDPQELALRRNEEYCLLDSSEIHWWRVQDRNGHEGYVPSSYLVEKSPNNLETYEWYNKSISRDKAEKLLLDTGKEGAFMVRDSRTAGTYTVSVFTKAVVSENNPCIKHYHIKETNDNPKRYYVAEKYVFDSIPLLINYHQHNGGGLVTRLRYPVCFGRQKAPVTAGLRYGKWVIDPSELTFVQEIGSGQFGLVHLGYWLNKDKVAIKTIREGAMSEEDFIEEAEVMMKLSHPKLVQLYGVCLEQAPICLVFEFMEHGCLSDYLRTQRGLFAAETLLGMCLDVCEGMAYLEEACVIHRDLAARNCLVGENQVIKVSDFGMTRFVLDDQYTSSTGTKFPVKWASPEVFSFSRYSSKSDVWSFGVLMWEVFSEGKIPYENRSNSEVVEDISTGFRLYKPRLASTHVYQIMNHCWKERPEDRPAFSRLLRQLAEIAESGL
The experiment can be described thus: Kinase selectivity ELISA at 1000 nM, ITK. Type of experiment: biochemical. The gist of the method: as §1

Experiment [6] deals with T1, EGFR. The conditions noted are these: read-out: IC50 against EGFR; in vitro enzymatic activity; cited from earlier work.
Experiment [7] deals with TMD8 cells. In words: Annexin V-FITC apoptosis analysis by flow cytometry. The conditions noted are these: TMD8, 72 h, untreated control 12.77%. Type of experiment: cell-based, human.
Experiment [8] concerns Rb, phosphorylated Rb, and cyclin D1. The experiment can be described thus: Western blot of G1 phase related proteins. The format is cell-based, human. The conditions noted are these: TMD8, 48 h.
Experiment [9] has as its target ErbB4 (Homo sapiens, UniProt Q15303). The experiment can be described thus: Kinase selectivity ELISA at 1000 nM, ErbB4. The format is biochemical. The gist of the method:
as §1

Experiment [10] deals with panel of 35 kinases. In words: Kinase selectivity profile, panel of 35 kinases. The format is biochemical. The conditions noted are these: 1000 nM. The gist of the method:
as §1

For experiment [11], the target named is ErbB2 (Homo sapiens, UniProt P04626). The experiment can be described thus: Kinase selectivity ELISA at 1000 nM, ErbB2. Type of experiment: biochemical. An outline of the steps: as §1
Chain of ErbB2 (P04626 23-1255): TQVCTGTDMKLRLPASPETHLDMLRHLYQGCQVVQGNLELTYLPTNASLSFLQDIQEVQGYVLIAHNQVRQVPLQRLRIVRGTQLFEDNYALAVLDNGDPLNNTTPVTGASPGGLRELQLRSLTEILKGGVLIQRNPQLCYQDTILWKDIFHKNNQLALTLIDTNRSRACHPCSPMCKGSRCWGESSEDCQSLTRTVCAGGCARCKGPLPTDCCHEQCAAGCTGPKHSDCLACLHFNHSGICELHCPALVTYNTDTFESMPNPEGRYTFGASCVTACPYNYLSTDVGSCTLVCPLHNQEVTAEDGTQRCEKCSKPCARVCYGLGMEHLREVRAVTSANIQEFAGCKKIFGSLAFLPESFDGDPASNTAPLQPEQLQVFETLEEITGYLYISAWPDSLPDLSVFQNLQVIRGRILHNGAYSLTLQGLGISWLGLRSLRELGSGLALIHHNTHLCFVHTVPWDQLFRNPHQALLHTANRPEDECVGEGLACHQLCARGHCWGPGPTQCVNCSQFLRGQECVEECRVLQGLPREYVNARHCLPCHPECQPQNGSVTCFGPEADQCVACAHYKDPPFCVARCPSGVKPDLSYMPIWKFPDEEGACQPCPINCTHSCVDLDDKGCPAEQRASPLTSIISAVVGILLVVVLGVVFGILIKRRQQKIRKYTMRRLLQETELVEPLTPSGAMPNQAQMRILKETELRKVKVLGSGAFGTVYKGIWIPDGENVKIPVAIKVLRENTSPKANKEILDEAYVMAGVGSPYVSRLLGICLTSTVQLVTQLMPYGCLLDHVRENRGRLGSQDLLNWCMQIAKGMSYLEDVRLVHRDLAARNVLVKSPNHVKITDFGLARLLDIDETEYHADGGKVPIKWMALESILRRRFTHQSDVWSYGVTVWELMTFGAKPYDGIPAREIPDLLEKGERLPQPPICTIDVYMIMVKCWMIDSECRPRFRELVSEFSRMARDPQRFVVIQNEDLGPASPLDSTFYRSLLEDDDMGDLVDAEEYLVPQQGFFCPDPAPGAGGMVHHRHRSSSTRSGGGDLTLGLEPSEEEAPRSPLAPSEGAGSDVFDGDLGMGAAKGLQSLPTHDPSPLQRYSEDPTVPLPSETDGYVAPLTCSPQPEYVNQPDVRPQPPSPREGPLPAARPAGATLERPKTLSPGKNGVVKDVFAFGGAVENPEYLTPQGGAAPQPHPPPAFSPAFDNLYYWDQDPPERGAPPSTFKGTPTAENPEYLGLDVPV

T1 sequence (P00533 25-1210): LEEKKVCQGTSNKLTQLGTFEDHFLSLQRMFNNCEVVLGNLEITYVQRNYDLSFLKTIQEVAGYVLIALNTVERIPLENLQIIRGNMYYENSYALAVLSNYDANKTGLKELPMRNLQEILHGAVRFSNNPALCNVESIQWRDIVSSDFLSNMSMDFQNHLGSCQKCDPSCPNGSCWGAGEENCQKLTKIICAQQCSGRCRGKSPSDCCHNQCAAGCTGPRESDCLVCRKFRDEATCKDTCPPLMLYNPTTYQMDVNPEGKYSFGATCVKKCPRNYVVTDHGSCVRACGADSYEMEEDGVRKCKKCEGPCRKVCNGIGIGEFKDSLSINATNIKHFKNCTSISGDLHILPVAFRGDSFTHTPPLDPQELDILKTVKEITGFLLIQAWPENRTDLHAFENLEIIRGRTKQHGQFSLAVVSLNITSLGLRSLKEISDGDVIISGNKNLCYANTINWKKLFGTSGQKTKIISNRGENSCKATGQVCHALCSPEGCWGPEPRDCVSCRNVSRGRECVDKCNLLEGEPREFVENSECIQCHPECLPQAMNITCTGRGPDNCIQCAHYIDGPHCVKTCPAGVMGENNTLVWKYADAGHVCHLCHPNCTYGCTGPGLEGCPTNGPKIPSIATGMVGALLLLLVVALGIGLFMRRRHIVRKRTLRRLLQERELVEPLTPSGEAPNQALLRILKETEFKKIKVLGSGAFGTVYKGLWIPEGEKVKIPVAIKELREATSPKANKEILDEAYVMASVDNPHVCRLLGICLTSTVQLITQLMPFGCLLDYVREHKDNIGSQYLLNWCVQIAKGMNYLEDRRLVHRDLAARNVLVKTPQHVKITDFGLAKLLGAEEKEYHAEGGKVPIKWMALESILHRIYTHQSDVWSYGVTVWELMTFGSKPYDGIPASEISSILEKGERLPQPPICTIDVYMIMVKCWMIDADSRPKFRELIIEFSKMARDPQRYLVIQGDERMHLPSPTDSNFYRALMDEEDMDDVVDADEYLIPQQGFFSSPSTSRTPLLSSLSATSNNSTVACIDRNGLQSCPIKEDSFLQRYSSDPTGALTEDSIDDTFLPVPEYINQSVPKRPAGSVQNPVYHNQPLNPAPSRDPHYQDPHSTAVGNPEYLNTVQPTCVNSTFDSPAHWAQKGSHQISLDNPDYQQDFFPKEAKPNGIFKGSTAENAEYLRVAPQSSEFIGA
Chain of BTK (Homo sapiens, UniProt Q06187) (Q06187 whole entry): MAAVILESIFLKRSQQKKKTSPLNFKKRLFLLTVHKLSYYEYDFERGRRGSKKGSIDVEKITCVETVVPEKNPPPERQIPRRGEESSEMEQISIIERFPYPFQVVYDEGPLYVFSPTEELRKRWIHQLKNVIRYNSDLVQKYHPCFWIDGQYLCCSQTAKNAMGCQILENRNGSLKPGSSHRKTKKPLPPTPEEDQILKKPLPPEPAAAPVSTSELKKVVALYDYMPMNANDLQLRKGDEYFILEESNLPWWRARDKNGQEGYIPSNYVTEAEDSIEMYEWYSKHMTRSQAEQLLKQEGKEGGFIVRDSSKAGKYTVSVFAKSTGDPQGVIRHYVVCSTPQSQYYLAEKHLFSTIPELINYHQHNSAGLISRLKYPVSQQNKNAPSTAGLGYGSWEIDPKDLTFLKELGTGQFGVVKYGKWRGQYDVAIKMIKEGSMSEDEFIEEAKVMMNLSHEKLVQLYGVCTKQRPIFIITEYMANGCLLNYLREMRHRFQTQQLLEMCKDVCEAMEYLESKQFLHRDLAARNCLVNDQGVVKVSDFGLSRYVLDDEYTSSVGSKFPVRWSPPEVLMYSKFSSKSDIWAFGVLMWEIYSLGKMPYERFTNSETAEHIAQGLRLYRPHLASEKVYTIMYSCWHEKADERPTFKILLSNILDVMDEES

Regarding `C=CC(=O)N1CCC[C@@H](n2nc(-c3ccc(Oc4ccccc4)cc3)c3c(N)ncnc32)C1` [ibrutinib], the “phosphorylation of BTK in TMD8 cells” value in experiment [1] was “effectively suppressed”.
One may read the IC50 as the point on the concentration scale where inhibition reaches its midpoint. Turning to `C=CC(=O)Nc1cccc(N2C(=O)OC(C)c3cnc(Nc4ccc(N5CCN(C)CC5)cc4OC)nc32)c1` (centres unmarked) [Compound 2, N-(3-(7-((2-methoxy-4-(4-methylpiperazin-1-yl)phenyl)amino)-4-methyl-2-oxo-2H-pyrimido[4,5-d][1,3]oxazin-1(4H)-yl)phenyl)acrylamide], the “selectivity for BTK than for EGFR” value in [2] (IC50 EGFR vs IC50 BTK) is recorded as “greater than 6 fold”. The IC50 in [2] (read-out: IC50 against BTK, ELISA-based kinase assay) was 7 nM; in experiment [6], 47.4 nM. The “cleavage of PARP and caspase 3 proteins” value in [3] is “increased in a dose-dependent manner”. In addition, the “inhibition of EGFR” value in experiment [4] is on record as “greater than 50%”. Besides, the “inhibition of ITK” value in experiment [5] was “greater than 50%”. Further, the “phosphorylation of BTK in TMD8 cells” value in experiment [1] is on record as “effectively suppressed”. In addition, the apoptosis rate worked out at 44.46% in [7] (10 nM), 57.95% in experiment [7] (100 nM) and 69.46% in experiment [7] (1000 nM). Besides, in experiment [8], the “levels of Rb, phosphorylated Rb, and cyclin D1 proteins” value is “reduction”. Besides, the “inhibition of ErbB4” value in experiment [9] is listed as “greater than 50%”. In experiment [10], the “inhibition of the other kinases tested” value is “did not appreciably inhibit”. For the same compound, the “number of kinases with greater than 50% inhibition” value in experiment [10] is on record as “seven”. Moreover, the “inhibition of ErbB2” value in [11] is “greater than 50%”.
For `CC#CC(=O)N1CCC[C@H]1c1nc(-c2ccc(C(=O)Nc3ccccn3)cc2)c2c(N)nccn12` [ACP-196, acalabrutinib], in experiment [1], the “phosphorylation of BTK in TMD8 cells” value is “effectively suppressed”.
